Experimental data pooled from the literature.
CDK4 with cyclin D1: Cyclin-dependent kinase 4, with cyclin D1 (CDK4, Homo sapiens, UniProt P11802)
OSBP: Oxysterol-binding protein 1 (OSBP, Homo sapiens, UniProt P22059)
SLC22A8: Organic anion transporter 3 (SLC22A8, Homo sapiens, UniProt Q8TCC7)

SMILES | target | assay | test system | setting | measurement | result
CN(C)C(=O)c1cc2cnc(Nc3cccc(-c4cccc5c(=O)cc(N6CCOCC6)oc45)c3)nc2n1C1CCCC1 | CDK4 with cyclin D1 | enzyme activity, inhibitor, radiometric | – | – | IC50 | 0.336 µM
CN(C)C(=O)c1cc2cnc(Nc3ccc(C(=O)NCCCCCCOc4cccc5c4C(=O)N(C4CCC(=O)NC4=O)C5=O)cc3)nc2n1C1CCCC1 (centres unmarked) | Cyclin-dependent kinase 4 (CDK4, Homo sapiens, UniProt P11802) | binding, competition with immobilised ligand | – | – | Kd | < 0.2 µM
CSC[C@H]1O[C@@H](n2cnc3c(N)ncnc32)[C@H](O)[C@@H]1O | tapT (Escherichia coli, UniProt Q47319) | binding, ITC | – | – | Kd | 150 µM
CCOc1ccc(C(=O)CC(SCc2ccc(Cl)cc2)C(=O)OC)cc1 (centres unmarked) | OSBP | ligand displacement, FP | – | – | Ki | > 1000 µM
CN(C)C(=O)c1cc2cnc(Nc3cc(C(=O)O)cc(-c4ccc5c(=O)cc(N6CCOCC6)oc5c4)c3)nc2n1C1CCCC1 | CDK4 with cyclin D1 | enzyme activity, inhibitor, radiometric | – | – | IC50 | 7.85 µM
Nc1nc2c(ncn2[C@@H]2O[C@H](COP(=O)(O)OP(=O)(O)OP(=O)(O)O)[C@@H](O)[C@H]2O)c(=O)[nH]1 | GTPase KRas (KRAS, Homo sapiens, UniProt P01116, Q61H) | binding | – | – | Kd | 0.118 µM
CN(C)C(=O)c1cc2cnc(Nc3cc(C(=O)O)cc(-c4cccc5c(=O)cc(N6CCOCC6)oc45)c3)nc2n1C1CCCC1 | CDK4 with cyclin D1 | enzyme activity, inhibitor, radiometric | – | – | IC50 | > 10 µM
C=CC(=O)N1C[C@H](Nc2ncnc3[nH]ccc23)CC[C@@H]1C | SLC22A8 | transporter uptake, inhibitor | HEK293 | pH 7.4 | Ki | 41 µM
CCOc1ccc(C(=O)CC(SCc2ccc(Br)cc2)C(=O)O)cc1 (centres unmarked) | OSBP | ligand displacement, FP | – | – | Ki | 459 µM
C[S+](CC[C@H](N)C(=O)O)C[C@H]1O[C@@H](n2cnc3c(N)ncnc32)[C@H](O)[C@@H]1O (some centres unmarked) | tapT (Escherichia coli, UniProt Q47319, D137A) | binding, ITC | – | – | Kd | 590 µM
CCOc1ccc(C(=O)CC(SCc2ccccc2)C(=O)O)cc1 (centres unmarked) | OSBP | ligand displacement, FP | – | – | Ki | > 1000 µM
CN(C)C(=O)c1cc2cnc(Nc3cc(C(F)(F)F)c(-c4ccc5c(=O)cc(N6CCOCC6)oc5c4)cn3)nc2n1C1CCCC1 | CDK4 with cyclin D1 | enzyme activity, inhibitor, radiometric | – | – | IC50 | > 10 µM
CCOc1ccc(C(=O)CC(SCc2ccc(OC)cc2)C(=O)O)cc1 (centres unmarked) | OSBP | ligand displacement, FP | – | – | Ki | 549 µM
O=C(O)c1ccc2nc(-c3cc(Cl)cc(Cl)c3)oc2c1 | SLC22A8 | transporter uptake, inhibitor | HEK293 | pH 7.4 | Ki | 2.36 µM
